Laboratory results reported in the RNAGym collection of RNA variant scans (doi:10.1126/science.aae0568).
This sample holds only a part of the variants without activity.

B1: tRNA (parent)
chain: GUUCCGUUGGCGUAAUGGUAACGCGUCUCCCUCCUAAGGAGAAGACUGCGGGUUCGAGUCCCGUACGGAACG

Variants of: B1
Test: yeast fitness relative to wild type (ratio to wild type); higher = fitter; tRNA-Arg(CCU), competitive growth, 37 C, YPD
Procedure, shortened: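 Genotype frequency changes were the basis for Darwinian fitness relative to wild type. The frequencies came from 100-nucleotide paired-end sequencing of gene amplicons from the start population and each end population of pooled yeast strains with tRNA-Arg(CCU) gene variants at the native locus. Competition ran in YPD at 37°C for 24 hours in six replicates, genotypes needed ≥ 100 starting reads, and estimates < 0.5 were set to 0.5.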

Variant | yeast fitness
GUUCUGUUGGCGUAAUGGUAACGUGUCUCCCUCCUGAGGAGAAGACUGCGGGUUCGAGUCCCGUACGGAACG | 0.791
GUUCUGUUGGCGUAAUGGUAACGCGUUUCCCUCUUAAGGAGAAAACUGCGGGUUCGAGUCCCGUACGGAACG | 0.547
GUUCUGUUGGCGUAAUGGUAACGCGUCUCCAUCCUAAGGGGAAGACUGCGGGUUCGAGUCCCGUACGGAACG | 0.743
GUUCUGUUGGCGUAAUGGUAAGGCGUCUGCCUCCUAAGGAGAAGACUGCGGGUUCGAGUCCCGUACGGUACG | ≤ 0.5
GUUCUGUUGGCGUAAUGGUAAUGCGUUUCCCUUCUAAGGAGAAGACUGCGGGUUCGAGUCCCGUACGGAACG | ≤ 0.5
GUUCUGUUGGCGUAAUGGUAAGGCGUCUCCCUCCUAAGGAGAAGAAUGCGGGUUCGAGUGCCGUACGGAACG | ≤ 0.5
GUUCUGUUGGCGUAAUGGUAACGCGUCUACCUCCUAAGCAGAAGACUGCAGGUUCGAGUCCCAUACGGCACG | ≤ 0.5
GUUCUGUUGGCGUAAUGGUAACGGGUCUCCCUCCUAAGGAGAAGACUGCGGGUUCGAGUCCGGUACGCAACG | ≤ 0.5
GUUCUGUUGGCGUAAUGGUAACGCGUCUCACUCCUAAGGAGAAGACUGCGGGAUCGAGUCCUGUACGGAACG | 0.659
GUUCUGUUGGCGUAAUGGUAACGUGUCUCCCUCCUAAGGAGAAGACUGCGGGUUCGAGUCCCGUACGGAACG | 0.99
GUUCUGUUGGCGUAAUGGUAACGCGUCUCCCUGCUAAGGAGAAGACUGCGGGUUCCAGUCCCGUACGGUACG | ≤ 0.5
GUUCUGUUGGCGUAAUGGUAACGCGUCUACCUCCUAAGCAGAAGACUGCGGGUUCGAGUCCCACACGGCACG | ≤ 0.5
GUUCUGUUGGCGUAAUGGUAACGCGUUUCCCUCCUAAGGAGAAGUCUGCGGGUUCGAGUGCCGUACGGAACG | ≤ 0.5
GUUCUGUUGGCGUAAUGGUAACGCGUCUCCCUCAUAACGAGAAGACUGCGGGUUCGAGUCCCGUACGGACCG | 0.608
GUUCUGUUGGCGUAAUGGUAACGCGUGUCCCUGCUAAGGAGCAGACUGCGGGUUCGAGUCCCGAACGGAACG | ≤ 0.5
GUUCUGUUGGCGUAAUGGUAAUGCGUCUCCCUUCUAAGGAGAAGACUGCGGGUUCGAGUCCCGUACAGAACG | ≤ 0.5
GUUCUGUUGGCGUAAUGGUAAGGCGUCUACCUCCUAAGGAGAAGUCUGCGGGUUCGACUCCCGUACGGAACG | ≤ 0.5
GUUCUGUUGGCGUAAUGGUAACGAGUCUCCCUCCUAAGCAGAAGACUGCGGGUUCGAGUCCCGUACGGACCG | ≤ 0.5
GUUCUGUUGGCGUAAUGGUAAGGCGUCUCCCUCCUAAGGAGAAGACUGCGGGUUCGAGUCCCGUGCGGAACG | 0.588

Variant | yeast fitness
GUUCUGUUGGCGUAAUGGUAACGCGUCUCCCUCUUAAGGAGAAGACUGCGGGUUGGAGUCCCGUACGGAACG | ≤ 0.5
GUUCUGUUGGCGUAAUGGUAAUGCGUUUCCCUCCUAAGGAGGAGACUGCGGGUUAGAGUACCGUACGGAUCG | 0.57
GUUCUGUUGGCGUAAUGGUAACGCGUCUCCCUCCUAAGGAGAAGACUGAGGGUUCGAGUGCCGUACGGAACG | 0.754
GUUCUGUUGGCGUAAUGGUAAUGCGUGUCCCUCCUAAGGAGAAGACUGCGGGUUCGAGUCCCGUUCGGAACG | ≤ 0.5
GUUCUGUUGGCGUAAUGGUAACGUGUCUCCCUCCUAAGGAGAAGACUGCGGUUUAGAGUCCCGUACGGAACG | ≤ 0.5
GUUCUGUUGGCGUAAUGGUAACGCGUAUCCCUGCUAAGGAGAAGCCUGCCGGUUCGAAUCCCGUACGGAACG | 0.514
GUUCUGUUGGCGUAAUGGUAACGCGUCUCCAUCCUAAGGAGAAGACUGCGGGUUCGAGUCCCGUACGGAACG | 0.688
GUUCUGUUGGCGUAAUGGUAACGCGUCUCCUUCCUAAGGAGAAGACUGCGGGUUCGAGUCCCGUACGGAACG | 1.03
GUUCUGUUGGCGUAAUGGUAACGCGUCUCGCUCCUAAGGAGAAGACUGCGGGUUCGAGUCCCGAACGGAACG | 0.578
GUUCUGUUGGCGUAAUGGUAACGUGUCUCCCUUCUAAGGAGAACACUGCGGGUUCGAGUCCCGUACGAAACG | ≤ 0.5
GUUCUGUUGGCGUAAUGGUAACGAGCCUCCCUCCUAAGGGGAAGACUGCGGGUUCAAGUCCCGUACGGAACG | ≤ 0.5
GUUCUGUUGGCGUAAUGGUAACGCGUCUCCCUCAUAAGGAGAAGACUGCAGGUUCGAGGCCAGUACGGAACG | ≤ 0.5
GUUCUGUUGGCGUAAUGGUAACGCGUCUCCACCCUACGGAGAAGACUGCCGGUUCGAGUCCCGUACGGCACG | 0.731
GUUCUGUUGGCGUAAUGGUAACGCGUCUACAUCCUAAGGAGAAGACUGCGGGUACGAGUCCCGUACGGAACG | ≤ 0.5
GUUCUGUUGGCGUAAUGGUAACGCGUCUACCUCCUAAGGAGAAGACUGCGGGUUCGAGUCCAGUACGGAACG | ≤ 0.5
GUUCUGUUGGCGUAAUGGUAACGCGUCUACCUCCUAUAGAGAAGACUGCGGGUUCGAGUCCCGUACGGAACG | ≤ 0.5
GUUCUGUUGGCGUAAUGGUAAGGCGUCUCCGUCCUAAGGAGAAGACUGCGGGUGCGAGUCCCGUACGGAACG | ≤ 0.5
GUUCUGUUGGCGUAAUGGUAAUGCGUCUCCCUCCUACGGAGAAGACUGCGGGUUAGAGUCCCGUACGGUACG | ≤ 0.5
